Results taken from ChEMBL document CHEMBL4152264, “Design, synthesis, antiproliferative activity and docking studies of quinazoline derivatives bearing 2,3-dihydro-indole or 1,2,3,4-tetrahydroquinoline as potential EGFR inhibitors” (Eur J Med Chem, 2018).
Active and inactive are the calls of the source. No cut-off for these calls is given here.

Key:
A549 [1] = experiment: Antiproliferative activity against human A549 cells after 72 hrs by MTT assay; type: functional, cell-based
MCF7 = experiment: Antiproliferative activity against human MCF7 cells after 72 hrs by MTT assay; type: functional, cell-based
PC-3 = experiment: Antiproliferative activity against human PC3 cells after 72 hrs by MTT assay; type: functional, cell-based
Summary of the method: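 Cells grown in MEM with 10% FBS. About 4×10³ cells per well seeded and incubated 24 h at 37 °C, 5% CO₂. Compounds added at indicated final concentrations for 72 h. MTT at 5 µg/mL final for 4 h at 37 °C. Formazan dissolved in DMSO, absorbance read at 492 nm with 630 nm reference. Tested three times; IC50 is the mean of two determinations.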

[2] = biological target: Epidermal growth factor receptor (Homo sapiens, UniProt P00533); experiment: Inhibition of wild type EGFR (unknown origin) using FAM-labeled peptide substrate after 10 mins by mobility shift assay
Chain of Epidermal growth factor receptor (Homo sapiens, UniProt P00533) (P00533 whole entry): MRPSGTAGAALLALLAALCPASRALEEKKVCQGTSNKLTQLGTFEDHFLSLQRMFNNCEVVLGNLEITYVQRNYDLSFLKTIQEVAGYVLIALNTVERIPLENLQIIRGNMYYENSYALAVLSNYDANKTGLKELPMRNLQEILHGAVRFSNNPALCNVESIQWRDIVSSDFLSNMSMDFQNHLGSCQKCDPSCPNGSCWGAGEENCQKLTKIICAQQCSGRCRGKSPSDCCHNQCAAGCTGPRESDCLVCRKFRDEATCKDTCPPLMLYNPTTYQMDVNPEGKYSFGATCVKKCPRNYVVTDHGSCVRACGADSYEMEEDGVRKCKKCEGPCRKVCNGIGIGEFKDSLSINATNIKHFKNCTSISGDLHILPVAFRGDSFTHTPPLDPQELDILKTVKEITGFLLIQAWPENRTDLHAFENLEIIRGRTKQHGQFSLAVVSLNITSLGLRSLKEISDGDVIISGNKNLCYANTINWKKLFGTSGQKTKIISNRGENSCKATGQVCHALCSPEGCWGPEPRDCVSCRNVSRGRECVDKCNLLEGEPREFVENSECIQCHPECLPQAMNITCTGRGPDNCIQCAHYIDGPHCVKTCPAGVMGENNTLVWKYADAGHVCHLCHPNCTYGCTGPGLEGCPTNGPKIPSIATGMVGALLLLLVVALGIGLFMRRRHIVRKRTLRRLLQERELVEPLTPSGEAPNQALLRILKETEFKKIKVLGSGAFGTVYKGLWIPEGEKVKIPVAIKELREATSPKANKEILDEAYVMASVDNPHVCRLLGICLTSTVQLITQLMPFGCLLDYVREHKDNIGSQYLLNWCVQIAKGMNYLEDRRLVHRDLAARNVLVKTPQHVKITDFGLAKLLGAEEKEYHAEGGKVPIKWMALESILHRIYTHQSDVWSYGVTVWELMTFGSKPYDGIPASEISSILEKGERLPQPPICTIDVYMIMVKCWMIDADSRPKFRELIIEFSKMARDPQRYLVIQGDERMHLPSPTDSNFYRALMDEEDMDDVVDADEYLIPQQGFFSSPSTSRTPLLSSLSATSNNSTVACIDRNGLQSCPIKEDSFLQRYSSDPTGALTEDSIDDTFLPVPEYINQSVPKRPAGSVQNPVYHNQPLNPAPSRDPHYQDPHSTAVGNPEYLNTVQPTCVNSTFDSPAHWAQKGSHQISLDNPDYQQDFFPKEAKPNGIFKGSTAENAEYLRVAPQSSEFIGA

[3] = biological target: Epidermal growth factor receptor (Homo sapiens, UniProt P00533, T790M); experiment: Inhibition of wild type EGFR T790M mutant (unknown origin) using FAM-labeled peptide substrate after 10 mins by mobility shift assay
Chain of Epidermal growth factor receptor (Homo sapiens, UniProt P00533, T790M) (P00533 25-1210 T790M limits assumed): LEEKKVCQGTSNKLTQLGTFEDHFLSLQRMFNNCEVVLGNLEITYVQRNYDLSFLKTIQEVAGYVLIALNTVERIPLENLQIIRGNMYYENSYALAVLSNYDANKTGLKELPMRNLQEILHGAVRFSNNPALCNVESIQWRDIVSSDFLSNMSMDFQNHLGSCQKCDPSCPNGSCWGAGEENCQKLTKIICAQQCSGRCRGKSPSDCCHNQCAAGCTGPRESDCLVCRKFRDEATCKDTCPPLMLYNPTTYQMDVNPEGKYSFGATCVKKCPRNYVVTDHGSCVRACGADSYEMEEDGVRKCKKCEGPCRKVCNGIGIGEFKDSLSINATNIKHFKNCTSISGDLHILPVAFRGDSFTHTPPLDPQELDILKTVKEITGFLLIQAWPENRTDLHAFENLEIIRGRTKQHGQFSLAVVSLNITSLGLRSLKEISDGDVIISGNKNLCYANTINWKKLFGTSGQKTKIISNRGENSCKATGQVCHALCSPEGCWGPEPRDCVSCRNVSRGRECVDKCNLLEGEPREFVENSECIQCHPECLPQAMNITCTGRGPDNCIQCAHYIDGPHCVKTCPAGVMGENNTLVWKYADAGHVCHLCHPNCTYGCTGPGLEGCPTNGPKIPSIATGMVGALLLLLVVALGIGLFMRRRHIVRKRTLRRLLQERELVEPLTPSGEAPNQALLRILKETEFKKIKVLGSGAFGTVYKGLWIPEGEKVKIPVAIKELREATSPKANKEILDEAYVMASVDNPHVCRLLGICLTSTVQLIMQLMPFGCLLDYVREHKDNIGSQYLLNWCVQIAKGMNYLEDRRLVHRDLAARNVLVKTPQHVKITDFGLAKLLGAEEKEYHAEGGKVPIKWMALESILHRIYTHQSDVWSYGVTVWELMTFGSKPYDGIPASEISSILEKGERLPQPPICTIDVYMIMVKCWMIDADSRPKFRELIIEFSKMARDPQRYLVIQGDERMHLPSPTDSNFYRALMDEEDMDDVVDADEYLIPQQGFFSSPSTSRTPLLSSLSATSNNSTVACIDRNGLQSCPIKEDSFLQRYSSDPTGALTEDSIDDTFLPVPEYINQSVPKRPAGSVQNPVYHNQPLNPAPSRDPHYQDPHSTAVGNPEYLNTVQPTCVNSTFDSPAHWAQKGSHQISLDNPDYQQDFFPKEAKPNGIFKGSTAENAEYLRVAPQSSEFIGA

A549 [4] = experiment: Induction of apoptosis in human A549 cells assessed as early apoptotic cells at 0.5 uM after 48 hrs by Annexin V-FITC/propidium iodide staining based flow cytometry (reference value: 5.61%); type: functional
A549 [5] = experiment: Induction of apoptosis in human A549 cells assessed as live cells at 0.5 uM after 48 hrs by Annexin V-FITC/propidium iodide staining based flow cytometry (reference value: 91.81%); type: functional
A549 [6] = experiment: Induction of apoptosis in human A549 cells assessed as late apoptotic cells at 0.5 uM after 48 hrs by Annexin V-FITC/propidium iodide staining based flow cytometry (reference value: 2.07%); type: functional
A549 [7] = experiment: Induction of apoptosis in human A549 cells assessed as necrotic cells at 0.5 uM after 48 hrs by Annexin V-FITC/propidium iodide staining based flow cytometry (reference value: 0.51%); type: functional
A549 [8] = experiment: Induction of apoptosis in human A549 cells at 1.09 uM after 12 hrs by acridine orange staining based fluorescence microscopic method; type: functional, cell-based
Summary of the method: (§1)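 A549 cells, grown in MEM with 10% FBS, were exposed to compound for 12 h alongside an untreated control group. They were stained with acridine orange alone and viewed by inverted and fluorescence microscopy. Nuclear colour (green versus red), cell shrinkage, edge clarity, refraction and chromatin condensation were assessed visually.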

A549 [9] = experiment: Induction of morphological changes in human A549 cells assessed as cell shrinkage at 1.09 uM after 12 hrs by acridine orange staining based fluorescence microscopic method; type: functional; summary of the method: as §1
A549 [10] = experiment: Induction of morphological changes in human A549 cells assessed as chromatin condensation at 1.09 uM after 12 hrs by acridine orange staining based fluorescence microscopic method; type: functional, cell-based; summary of the method: as §1

For `CN(C)C/C=C/C(=O)Nc1cc2c(N3CCc4ccccc43)ncnc2cc1O[C@@H]1CCOC1`, the Activity (A549 [1]) was “Dose-dependent effect”, the IC50 (A549 [1]; A549, 72 h) was 1.09 µM and the Activity (MCF7) was “Dose-dependent effect”. For the same compound, the IC50 (MCF7; MCF7, 72 h) was 1.34 µM, the Activity (PC-3) was “Dose-dependent effect” and the IC50 (PC-3; PC-3, 72 h) was 1.23 µM. The IC50 [2] was 0.005 µM, the IC50 [3] was 0.026 µM and the Activity (A549 [4]) was 14.59%. For the same compound, the Activity (A549 [5]) was 80.01%, the Activity (A549 [6]) was 4.59% and the Activity (A549 [7]) was 0.81%. For the same compound, the Activity (A549 [8]) was “Active”, the Activity (A549 [9]) was “Active” and the Activity (A549 [10]) was “Active”.
